Assay results pooled from the literature.
Protocols differ between the studies behind these lines.
Target: Calcium/calmodulin-dependent protein kinase type 1 (CAMK1, Homo sapiens, UniProt Q14012)

SMILES | read-out | technique | tested at | remaining binding [%]
CN(C)c1ncc(F)c(-c2cnn3ncccc23)n1 | binding |  | 1 µM | 86
O=C(NCCCN1CCOCC1)c1ccc(Nc2ncc(Cl)c(-c3ccc(Cl)s3)n2)cc1 | binding | competition with immobilised ligand | 1 µM | 78
CCCOc1ccc([C@H]2[C@H](C(=O)O)[C@@H](c3ccc4c(c3)OCO4)CN2CC(=O)Nc2c(CC)cccc2CC)cc1 | cell-free assay | competition with immobilised ligand | 1 µM | 93
c1cnn2ncc(-c3ccnc(N4CCC45COC5)n3)c2c1 | binding |  | 1 µM | 80
Nc1ncc2c(n1)-c1c([nH]c3ccc(C#CC4CC4)cc13)CCCC2 | binding | competition with immobilised ligand | 1 µM | 100
N[C@@H]1CCN(c2nccc(-c3cnn4ncccc34)n2)C1 | binding |  | 1 µM | 100
O=C(c1ccc(Nc2nccc(-c3cc4ccccc4s3)n2)cc1)N1CCC(N2CCCC2)CC1 | binding | competition with immobilised ligand | 1 µM | 71
COc1cnc(Nc2cccc(S(N)(=O)=O)c2)nc1N1CCN(c2ccccc2)C(=O)C1 | binding | competition with immobilised ligand | 1 µM | 100
c1cncc(-c2cccc(Nc3nccc(NC4CCCCC4)n3)c2)c1 | binding | competition with immobilised ligand | 10 µM | 53
CC(=O)N1CCC(c2ccc(C(=O)NC(=N)N)cc2C(F)(F)F)CC1 | cell-free assay | competition with immobilised ligand | 1 µM | 100
F[C@@H]1CCN(c2nccc(-c3cnn4ncccc34)n2)C1 | binding |  | 1 µM | 100
CO[C@H]1CC[C@H](CNc2ccc(S(=O)(=O)NC(=O)c3ccc(N4CCN(CC5=C(c6ccc(Cl)cc6)CC(C)(C)CC5)CC4)cc3Oc3cnc4[nH]ccc4c3)cc2[N+](=O)[O-])CC1 | cell-free assay | competition with immobilised ligand | 1 µM | 88
O=C(c1ccc(Nc2ncc(Cl)c(-c3cc4ccccc4s3)n2)cc1)N1CCC(N2CCCC2)CC1 | binding | competition with immobilised ligand | 1 µM | 58
O=C(NCC1CCOCC1)c1n[nH]cc1NC(=O)c1c(F)cccc1F | binding | competition with immobilised ligand | 1 µM | 88
O=C1NC(c2ccccn2)Sc2ccccc21 (centres unmarked) | cell-free assay | competition with immobilised ligand | 1 µM | 91
C[C@@H](c1ccc(-n2cnc3c(N)ncnc32)cc1)N1CCc2nn(C)c(Cc3ccccc3)c2C1=O | binding | competition with immobilised ligand | 0.1 µM | 89
CN([C@@H]1CCc2c(CC(=O)O)c3ccccc3n2C1)S(=O)(=O)c1ccc(F)cc1 | cell-free assay | competition with immobilised ligand | 1 µM | 100
Cc1cnn2ncc(-c3ccnc(N(C)C)n3)c2c1 | binding |  | 1 µM | 92
CN(C)CC#Cc1ccc(OCCCc2sc(N3CCc4cccc(C(=O)Nc5nc6ccccc6s5)c4C3)nc2C(=O)O)c(F)c1 | cell-free assay | competition with immobilised ligand | 1 µM | 93
CN(C)c1nccc(-c2cnn3ncccc23)n1 | binding |  | 1 µM | 100
